Insulin prom inh = inhibitors of insulin promoter-driven GFP, primary screen, imaging, TRM-6 cells (human fetal islet line), eGFP reporter, cell count; reporter expression induced with tamoxifen; inhibition, % at 2 µM; actives 0.9% (n = 130,000); AID 1273, 2008;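 active = inhibition above the mean plus 3 SD, with well images judged a real hit on visual review, cut at about 60% in these data, passing the limit was not always enough; inconclusive = inhibition over the cutoff but images rejected on review; inactive = inhibition not above the cutoff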
Ins promoter up = insulin promoter activators in MIN6 cells, imaging, high-content screening, mouse beta cells. MIN6 insulin promoter-GFP reporter; active compounds read high. z-score at 5 µM. actives 0.3% (n = 190,000);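 active = z-score above 3 at 5 µM with at least 500 cells counted in the well; inconclusive = wells under 500 cells, flagged as cytotoxic or low count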
Dynein transport = inhibitors of GR-EGFP nuclear translocation, primary screen, dynein cargo transport inhibitor project, imaging, high-content, 3617.4 mouse cells; test concentration mostly 20 µM; stimulated with dexamethasone, 1 µM; active compounds read low; z-score, hits read low; actives 0.47% (n = 220,000); AID 1381, 2008;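 active = plate z-score of nuclear minus cytoplasmic receptor signal below a set negative limit, without overly bright fluorescence or cell loss, cut at about -3.5 in these data, passing the limit was not always enough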;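 also: z-score of nuclear minus cytoplasmic ring GR-EGFP intensity difference per well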
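medium = tetracycline-free induction medium containing charcoal-stripped FBS | also added = 1.0 µM final dexamethasone stimulus | schedule = 48 h induction, 1 h compound, 30 min dex at 37 °C | technique = fixed, Hoechst-stained cells imaged at 10x for EGFP | measure = GR-EGFP nuclear translocation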
Autophagy mod = autophagy modulators in MEF cells, primary screen, imaging, high-content, MEF GFP-LC3 | MEF GFP-LC3 puncta imaging; test concentration mostly 10 µM | calls only at 10 µM (by protocol) | actives 0.98% (n = 190,000) | AID 463193, 2010;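 active = percentage of spot-positive cells more than 3 SD above its plate mean, without a fluorescence outlier flag or 80% toxicity; inconclusive = no clear call, values can overlap the other calls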;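 also: spot-positive cell cutoff set from DMSO-treated cells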
Active calls of the source: *. An excerpt weighted towards active compounds, which were near 2% of everything screened.

Screening O=C(Nc1ccc2c(c1)nc1n2CCSC1)c1ccco1 returned Ins promoter up -0.68, Dynein transport -0.928 and Autophagy mod active.
`Cn1c(=O)oc2cc(S(=O)(=O)N3CCN(c4ccc(F)cc4)CC3)ccc21` gave Insulin prom inh 70.3*, Ins promoter up 1.58, Dynein transport 0.291 and Autophagy mod inactive.
`CN(C)CCCN(C(=O)c1ccc(S(=O)(=O)N(C)C)cc1)c1nc2cc3c(cc2s1)OCO3` gave Insulin prom inh 36.8, Ins promoter up 0.84, Dynein transport -0.22 and Autophagy mod inactive.
Screening C[C@H]1O[C@@H](O[C@H]2[C@@H](O)C[C@H](O[C@H]3[C@@H](O)C[C@H](O[C@H]4CC[C@@]5(C)[C@H](CC[C@@H]6[C@@H]5C[C@@H](O)[C@]5(C)[C@@H](C7=CC(=O)OC7)CC[C@]65O)C4)O[C@@H]3C)O[C@@H]2C)C[C@H](O)[C@@H]1O returned Insulin prom inh 100.0*, Dynein transport -0.361 and Autophagy mod inactive.
`Cc1nc2ccc([N+](=O)[O-])cc2nc1C` gave Insulin prom inh 13.3, Ins promoter up -0.05, Dynein transport 3.24 and Autophagy mod inactive.
For Cc1cc(C)c2cc(CN(CCN3CCCC3)C(=O)Nc3ccc(F)cc3)c(=O)[nH]c2c1 the results were Ins promoter up -1.28, Dynein transport 0.0808 and Autophagy mod inactive.
COc1ccc(CN2CCN(C(=O)c3cc(-c4cccnc4)nc4ccc(Cl)cc34)CC2)c(OC)c1OC was read as Ins promoter up -0.32, Dynein transport -0.204 and Autophagy mod inactive.
Screening CC(=O)OC(C(=O)NCc1ccc(F)cc1)c1ccccn1 (stereo not drawn) returned Insulin prom inh 24.3, Ins promoter up 3.91*, Dynein transport 0.59 and Autophagy mod inactive.
For CCOc1ccc2nc(SCC)[nH]c2c1 the results were Insulin prom inh 86.5*, Ins promoter up -0.36, Dynein transport -0.587 and Autophagy mod inactive.
CNC(=O)c1ncoc1-c1ccc(Cl)cc1 was read as Dynein transport -0.345.
For CCOc1ccc(-n2cc(C(=O)Nc3ccc(Cl)cn3)c3cc(OC)c(OC)cc3c2=O)cc1 the results were Insulin prom inh -25.8, Ins promoter up -1.01, Dynein transport -0.219 and Autophagy mod active.
Screening CC(=O)CCc1c(C)[nH]c2ccccc2c1=O returned Insulin prom inh -27.8, Ins promoter up -0.12, Dynein transport -0.473 and Autophagy mod inactive.
CC(C)(C)c1ccccc1NC(=O)NC1CCN(Cc2c(F)cccc2Cl)CC1 was read as Ins promoter up 0.05 and Dynein transport 0.844.
O=C(CSc1ncnc2sc3c(c12)CCCCC3)NCc1ccco1 was read as Insulin prom inh -6.9, Ins promoter up 0.18, Dynein transport 0.245 and Autophagy mod active.
Screening CCN1CC=C2C(C#N)=C(N)C(C#N)(C#N)[C@H](c3cccc(OC)c3OC)[C@H]2C1 returned Insulin prom inh inactive, Dynein transport -2.6 and Autophagy mod inconclusive.
For Cc1cc(-n2ccnc2)n2c(nc3ccccc32)c1C#N the results were Insulin prom inh 35.5, Ins promoter up -0.14, Dynein transport 2.23 and Autophagy mod inactive.
COc1cccc(/C=N/NC(=O)CCn2cnc3ccccc32)c1 was read as Ins promoter up 3.74* and Dynein transport -0.242.
Screening Cc1cc(C)nc(/N=C(\N)Nc2ccc(C(C)C)cc2)n1 returned Ins promoter up -0.6 and Dynein transport -0.583.
CN(C)C=NC(=O)c1cc(C(=O)c2ccc(Cl)cc2Cl)c[nH]1 was read as Ins promoter up -0.03, Dynein transport -0.862 and Autophagy mod inactive.
`COc1cc(NCCC(=O)c2cccs2)c(OC)cc1Cl` gave Ins promoter up -0.35, Dynein transport -2.01 and Autophagy mod inactive.
CC(C)N1C(=O)C(Cc2nc3ccccc3c(=O)n2-c2ccccc2)c2ccccc21 (stereo not drawn) was read as Ins promoter up -2.17, Dynein transport 0.326 and Autophagy mod inactive.
Cc1cc(NC(=O)CCCn2nc([N+](=O)[O-])c(Cl)c2C)no1 was read as Insulin prom inh 17.6, Ins promoter up 0.7, Dynein transport -0.656 and Autophagy mod active.
For CCOC(=O)N1CCN(C(=O)C2CCCN(Cc3nc(-c4ccc(Cl)cc4)oc3C)C2)CC1 (stereo not drawn) the results were Ins promoter up -0.71, Dynein transport -1.03 and Autophagy mod active.
Screening COCCNC(=O)CN(C(=O)c1ccc(N2CCCC2)nc1)c1ccccc1 returned Insulin prom inh inactive, Ins promoter up -0.09, Dynein transport 1.05 and Autophagy mod active.
Screening Cc1cccn2cc(-c3ccc(S(=O)(=O)N4CCCCC4)cc3)nc12 returned Insulin prom inh -40.7, Ins promoter up -0.82, Dynein transport 0.193 and Autophagy mod active.
`CCOC(=O)c1ccc2c(c1)N(CC)/C(=C\C=C1/SC(=S)N(CC)C1=O)N2CC` gave Insulin prom inh -247.6, Dynein transport -6.03* and Autophagy mod inactive.
`CCC(NC(=O)NCc1ccccc1)(C(F)(F)F)C(F)(F)F` gave Insulin prom inh 71.4*, Ins promoter up 0.16, Dynein transport -0.851 and Autophagy mod inactive.
For CCOC(=O)C1(Cc2ccccc2C(F)(F)F)CCN(Cc2ccon2)CC1 the results were Ins promoter up -0.19 and Dynein transport -0.317.
For CCOc1cc(C)c(S(=O)(=O)Nc2ccc3cn[nH]c3c2)cc1C the results were Ins promoter up 4.24*, Dynein transport 0.258 and Autophagy mod inactive.
Screening O=[N+]([O-])/C=C/c1c(OCc2ccccc2)ccc2ccccc12 returned Insulin prom inh 43.3, Dynein transport -0.616 and Autophagy mod inactive.
For N/N=C(/Cc1nc2ccccc2[nH]1)c1ccc([N+](=O)[O-])cc1 the results were Ins promoter up -0.53, Dynein transport -0.0284 and Autophagy mod inactive.
c1ccc2c(c1)nc(CN1CCOCC1)n1c3ccccc3nc21 was read as Insulin prom inh 14.3, Ins promoter up -2.27, Dynein transport -0.697 and Autophagy mod inactive.
`Cc1nc(C(=O)N/N=C/c2[nH]ncc2Br)cs1` gave Dynein transport 0.744.
Screening CC1CC(C)CN(C(=O)CNS(=O)(=O)c2ccc(Br)s2)C1 (stereo not drawn) returned Insulin prom inh -2.3, Ins promoter up -0.11, Dynein transport -0.367 and Autophagy mod inactive.
For Cn1c(=O)[nH]c(=O)c2c1nc(CN1CCN(c3cccc(Cl)c3)CC1)n2CCCc1ccccc1 the results were Ins promoter up -0.6, Dynein transport 0.115 and Autophagy mod inactive.
Cc1nc(C)c(-c2csc(Nc3cccnc3)n2)s1 was read as Insulin prom inh 87.1*, Ins promoter up -0.61, Dynein transport 1.21 and Autophagy mod inactive.
`Cc1[nH]c2c(C)cccc2c1CCNS(=O)(=O)c1cccc([N+](=O)[O-])c1` gave Dynein transport -1.05 and Autophagy mod active.

Source: PubChem BioAssay
